Measurements collected from several papers.
Lines come from different studies, so protocols differ.
Genome polyprotein protease: Genome polyprotein, protease (ZIKV, UniProt A0A024B7W1)

Compound | target | read-out | mode | method | pH | IC50
CC(C)[C@H](NC(=O)[C@H](CCCNC(=N)N)NC(=O)N[C@@H](Cc1ccccc1)C(=O)O)C(=O)N[C@H](C=O)CCCNC(=N)N | Cathepsin B (CTSB, Homo sapiens, UniProt P07858) | enzyme activity | inhibitor | fluorescence | pH 5.5 | 8.22 nM
C[C@@H]1O[C@@H](OC[C@H]2O[C@@H](Oc3c(-c4ccc(O)c(O)c4)oc4cc(O)cc(O)c4c3=O)[C@H](O)[C@@H](O)[C@@H]2O)[C@H](O)[C@H](O)[C@H]1O | Genome polyprotein protease | enzyme activity | inhibitor | FRET | pH 7 | 104000 nM
COc1ncccc1NS(=O)(=O)c1ccc(S(=O)(=O)F)c2c1CCNC2 | RALB (Homo sapiens, UniProt P11234, Y82F) | cell-free assay | inhibitor | fluorescence |  | > 100000 nM
COCCn1c2nc(=O)n(-c3ccccc3)c(=O)c-2nc2ccccc21 | Genome polyprotein, methyltransferase (ZIKV, UniProt A0A024B7W1) | enzyme activity | inhibitor | TR-FRET |  | 6800 nM
COc1cc(NC(=O)C(=O)[C@H](CC(C)C)NC(=O)[C@H](CC(C)C)NC(=O)[C@H](CC(C)C)NC(=O)OCc2ccccc2)cc(OC)c1 | Proteasome component C5/PSMB5, chymotrypsin-like site (Homo sapiens, UniProt P20618+P28074) | enzyme activity in cells | inhibitor |  |  | 25.1 nM
Cc1ccc(-c2ncn(-c3ccc(Nc4nccc(-c5cccc(N6CCOCC6)c5)n4)cc3)n2)cn1 | Mitogen-activated protein kinase 10 (MAPK10, Homo sapiens, UniProt P53779) | enzyme activity | inhibitor |  |  | 159 nM
COc1cc(C(=O)N2CC[C@@H](O)[C@@H](N)C2)cc2nc(-c3cc4ccccc4n3CC3CC3)n(C)c12 | Sodium channel protein type 5 subunit alpha (SCN5A, Homo sapiens, UniProt Q14524) | ion current | inhibitor |  |  | 39800 nM
CCCCCCCCCCCCCCCCOC[C@H](COP(=O)([O-])OCC[N+](C)(C)C)OC(C)=O | Platelet-activating factor receptor (PTAFR, Homo sapiens, UniProt P25105) | ligand displacement |  | radioligand |  | 0.27 nM
C[C@H](N)Cn1ncc2ccc3c(c21)CCCO3 | Alpha-1A adrenergic receptor (Adra1a, Rattus norvegicus, UniProt P43140) | ligand displacement |  | radioligand |  | 100000 nM
CCCCCCCCCCCCCC(=O)O[C@@H]1[C@@H](C)[C@@]2(O)[C@@H](C=C(CO)C[C@]3(O)C(=O)C(C)=C[C@@H]23)[C@@H]2C(C)(C)[C@]12OC(C)=O | Proteinase-activated receptor 1 (F2R, Homo sapiens, UniProt P25116) | calcium signal | antagonist |  |  | 7.47 nM
N=C1CCCN1Cc1[nH]c(=O)[nH]c(=O)c1F | Thymidine phosphorylase (Homo sapiens, UniProt P19971) | enzyme activity | inhibitor |  |  | 9 nM
CC(C)C[C@H]1C(=O)N2CCC[C@H]2[C@]2(O)O[C@](NC(=O)[C@@H]3C=C4c5cccc6[nH]c(Br)c(c56)C[C@H]4N(C)C3)(C(C)C)C(=O)N12 | 5-hydroxytryptamine receptor 7 (HTR7, Homo sapiens, UniProt P34969) | ligand displacement |  | radioligand |  | 152 nM
COc1c(-c2ccc3c(c2)OCO3)oc2c(ccc3occc32)c1=O | Cyclin-dependent kinase 2, with cyclin E1 (CDK2, Homo sapiens, UniProt P24941) | enzyme activity | inhibitor | ADP detection |  | > 100000 nM
COc1cc2oc(-c3ccc(O)c(O)c3)cc(=O)c2c(O)c1O | Genome polyprotein protease | enzyme activity | inhibitor |  | pH 8.5 | 5000 nM
